In one series the target is P2Y purinoceptor 12 (Homo sapiens, UniProt Q9H244). The series is described as follows: Displacement of [3H]-2-methyl-thio-adenosine 5'-diphosphate from human recombinant P2Y12 expressed in CHO cell membranes by scintillation counting method. The essentials:
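CHO cells expressing recombinant P2Y₁₂ receptors, incubated with tritium-labeled 2-methyl-thio-adenosine 5'-diphosphate plus test compound; IC₅₀ from displacement curves, each point in triplicate; reference compound run with every compound set, and set re-analyzed if its IC₅₀ fell outside pre-set 95% confidence interval.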

Series [1] has as its system Platelet. Kind of series: Inhibition of ADP-induced platelet aggregation in human platelet rich plasma by in-vitro light transmission aggregometry assay. It is filed as functional. The essentials:
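Human platelet-rich plasma incubated with compound, aggregation induced by 3 µM ADP and read by light transmission aggregometry; IC₅₀ derived from concentration–response curve.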

Series [2] can be described thus: Potency shift, ratio of IC50 for inhibition of ADP-induced platelet aggregation in human platelet rich plasma to IC50 for displacement of [3H]-2-methyl-thio-adenosine 5'-diphosphate from human recombinant P2Y12 expressed in CHO cell membranes.
Series [3] can be described thus: Lipophilicity, logD of the compound. It is filed as physicochemical. As to conditions: octanol/water; call rule not given here.
Series [4] in a line: Clearance in Wistar rat at 1 mg/kg, iv. In kind it is ADME, organism-based. On the set-up: dose 1 mg/kg, route intravenous. As to conditions: in vivo. The procedure, abridged:
(§1)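 Rats dosed by iv infusion at 1 mg/kg (n = 2) or orally at 10 mg/kg (n = 3); plasma levels measured, limit of quantification ca. 1 ng/mL.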

Series [5] in a line: Volume of distribution at steady state in Wistar rat at 1 mg/kg, iv or 10 mg/kg, po. In kind it is ADME, organism-based. The note with it: in vivo, read-out: Vdss. The procedure, abridged: as §1
Series [6] is described as follows: Half life in Wistar rat at 1 mg/kg, iv or 10 mg/kg, po. As to conditions: in vivo. It is filed as ADME, organism-based. The procedure, abridged: as §1
Series [7] in a line: AUC in Wistar rat at 10 mg/kg, po. In kind it is ADME, organism-based, Plasma. On the set-up: dose 10 mg/kg, route oral. The note with it: Wistar, plasma. The essentials: as §1
Series [8] is described as follows: Cmax in Wistar rat at 10 mg/kg, po. The note with it: Wistar, in vivo. On the set-up: dose 10 mg/kg, route oral. It is filed as ADME, organism-based. The essentials:
as §1

The nature of series [9]: Oral bioavailability in Wistar rat at 10 mg/kg. As to conditions: Wistar, in vivo. It is filed as ADME, organism-based. The procedure, abridged: as §1
Series [10] relates to Platelet. Kind of series: Inhibition of ADP-induced platelet aggregation in human platelet rich plasma assessed as remaining activity at 500 nM by in-vitro light transmission aggregometry assay. In kind it is functional. The essentials:
(§2)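 Light transmission aggregometry in human platelet-rich plasma; compound incubated, aggregation triggered with 3 µM ADP; remaining activity (RA) recorded at a single compound level (1000, 500 or 100 nM).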

Series [11] has as its system Platelet. The series is described as follows: Inhibition of ADP-induced platelet aggregation in human platelet rich plasma assessed as remaining activity at 100 nM by in-vitro light transmission aggregometry assay. It is filed as functional. The essentials:
as §2

Series [12] in a line: Solubility in neutral pH. In kind it is physicochemical.
The nature of series [13]: Solubility in basic pH. It is filed as physicochemical.
Series [14] addresses T1, Cytochrome P450 3A4 (Homo sapiens, UniProt P08684). The series is described as follows: Inhibition of CYP3A4 in human liver microsomes assessed as reduction in midazolam 1'-hydroxylation. It is filed as ADME.
Series [15] has as its target T1, Cytochrome P450 3A4. The series is described as follows: Inhibition of CYP3A4 in human liver microsomes assessed as reduction in testosterone 6beta-hydroxylation. It is filed as ADME.
Another series deals with Cytochrome P450 2D6 (Homo sapiens, UniProt P10635). The series is described as follows: Inhibition of CYP2D6 in human liver microsomes assessed as reduction in dextromethorphan-O demethylation. It is filed as ADME.
In another series the target is Cytochrome P450 2C9 (Homo sapiens, UniProt P11712). The series is described as follows: Inhibition of CYP2C9 in human liver microsomes assessed as reduction in diclofenac 4'-hydroxylation. In kind it is ADME.
Series [16] concerns Liver microsome. Kind of series: Metabolic stability assay in human liver microsomes assessed as parent drug disappearance at 1 uM after 20 mins by HPLC and mass spectrometry method. In kind it is ADME.
The test system of series [17] is Liver microsome. The series is described as follows: Metabolic stability assay in rat liver microsomes assessed as parent drug disappearance at 1 uM after 20 mins by HPLC and mass spectrometry method. In kind it is ADME.
The target of series [18] is Voltage-gated inwardly rectifying potassium channel KCNH2 (Homo sapiens, UniProt Q12809). Kind of series: Inhibition of human ERG expressed in HEK cells by patch-clamp assay. In kind it is cell-based. As to conditions: hek293.

Consider 7 molecules from ChEMBL document CHEMBL3351863, “Optimization of 2-phenyl-pyrimidine-4-carboxamides towards potent, orally bioavailable and selective P2Y(12) antagonists for inhibition of platelet aggregation” (Bioorg Med Chem Lett, 2014).

pIC50: −log10 of the molar value. A value given as a limit tells only on which side of the number the result lay.

T1 sequence (P08684 whole entry): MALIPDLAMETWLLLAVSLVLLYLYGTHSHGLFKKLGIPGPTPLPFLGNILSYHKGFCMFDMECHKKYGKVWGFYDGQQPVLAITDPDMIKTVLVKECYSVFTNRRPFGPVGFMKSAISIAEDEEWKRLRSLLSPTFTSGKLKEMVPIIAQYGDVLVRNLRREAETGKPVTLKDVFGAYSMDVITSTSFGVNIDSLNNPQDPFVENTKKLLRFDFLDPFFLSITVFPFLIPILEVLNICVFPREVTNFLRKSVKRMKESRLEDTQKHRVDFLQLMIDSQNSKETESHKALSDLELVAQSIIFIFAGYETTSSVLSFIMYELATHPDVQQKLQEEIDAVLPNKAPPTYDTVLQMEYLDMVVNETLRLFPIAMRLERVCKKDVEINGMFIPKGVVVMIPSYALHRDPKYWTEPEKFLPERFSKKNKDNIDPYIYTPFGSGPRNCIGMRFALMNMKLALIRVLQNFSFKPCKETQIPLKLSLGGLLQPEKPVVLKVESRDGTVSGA
P2Y purinoceptor 12, sequence (Q9H244 whole entry): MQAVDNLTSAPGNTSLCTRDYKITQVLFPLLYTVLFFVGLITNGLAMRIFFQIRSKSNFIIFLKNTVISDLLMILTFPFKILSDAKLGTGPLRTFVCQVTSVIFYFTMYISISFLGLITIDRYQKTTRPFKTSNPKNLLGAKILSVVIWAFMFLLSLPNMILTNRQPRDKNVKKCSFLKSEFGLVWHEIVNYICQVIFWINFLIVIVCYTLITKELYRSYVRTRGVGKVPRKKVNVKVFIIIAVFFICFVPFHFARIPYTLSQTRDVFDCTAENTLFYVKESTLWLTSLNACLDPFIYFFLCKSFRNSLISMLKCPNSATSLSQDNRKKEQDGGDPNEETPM
Voltage-gated inwardly rectifying potassium channel KCNH2, sequence (Q12809 whole entry): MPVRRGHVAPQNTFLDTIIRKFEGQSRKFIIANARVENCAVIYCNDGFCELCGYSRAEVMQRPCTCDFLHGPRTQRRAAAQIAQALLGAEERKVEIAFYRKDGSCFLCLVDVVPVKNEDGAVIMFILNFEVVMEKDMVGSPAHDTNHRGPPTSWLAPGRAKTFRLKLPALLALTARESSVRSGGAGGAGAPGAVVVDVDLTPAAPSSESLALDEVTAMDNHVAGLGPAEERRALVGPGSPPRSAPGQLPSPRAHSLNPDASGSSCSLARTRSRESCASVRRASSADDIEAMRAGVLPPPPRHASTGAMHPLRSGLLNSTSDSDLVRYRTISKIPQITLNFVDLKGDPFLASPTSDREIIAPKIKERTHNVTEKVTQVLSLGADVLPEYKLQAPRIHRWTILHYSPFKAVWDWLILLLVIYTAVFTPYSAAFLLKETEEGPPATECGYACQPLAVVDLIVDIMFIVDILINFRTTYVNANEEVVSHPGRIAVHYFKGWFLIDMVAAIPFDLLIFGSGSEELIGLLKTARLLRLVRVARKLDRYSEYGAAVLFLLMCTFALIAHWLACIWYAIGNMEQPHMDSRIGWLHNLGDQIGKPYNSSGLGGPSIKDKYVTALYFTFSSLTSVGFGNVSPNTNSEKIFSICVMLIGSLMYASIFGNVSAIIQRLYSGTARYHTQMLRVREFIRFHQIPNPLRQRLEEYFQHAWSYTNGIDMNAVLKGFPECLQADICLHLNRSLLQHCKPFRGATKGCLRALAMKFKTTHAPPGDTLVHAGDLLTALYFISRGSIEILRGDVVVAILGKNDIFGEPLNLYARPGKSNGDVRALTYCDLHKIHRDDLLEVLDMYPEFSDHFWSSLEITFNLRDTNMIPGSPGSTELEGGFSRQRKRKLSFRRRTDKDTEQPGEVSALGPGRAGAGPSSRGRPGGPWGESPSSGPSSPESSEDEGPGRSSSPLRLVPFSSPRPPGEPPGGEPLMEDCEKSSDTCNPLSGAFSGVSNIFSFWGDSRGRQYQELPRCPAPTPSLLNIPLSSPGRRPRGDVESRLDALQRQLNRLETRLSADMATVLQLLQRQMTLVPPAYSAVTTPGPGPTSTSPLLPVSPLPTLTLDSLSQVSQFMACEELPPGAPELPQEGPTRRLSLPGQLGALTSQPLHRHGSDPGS
Cytochrome P450 2D6, sequence (P10635 whole entry): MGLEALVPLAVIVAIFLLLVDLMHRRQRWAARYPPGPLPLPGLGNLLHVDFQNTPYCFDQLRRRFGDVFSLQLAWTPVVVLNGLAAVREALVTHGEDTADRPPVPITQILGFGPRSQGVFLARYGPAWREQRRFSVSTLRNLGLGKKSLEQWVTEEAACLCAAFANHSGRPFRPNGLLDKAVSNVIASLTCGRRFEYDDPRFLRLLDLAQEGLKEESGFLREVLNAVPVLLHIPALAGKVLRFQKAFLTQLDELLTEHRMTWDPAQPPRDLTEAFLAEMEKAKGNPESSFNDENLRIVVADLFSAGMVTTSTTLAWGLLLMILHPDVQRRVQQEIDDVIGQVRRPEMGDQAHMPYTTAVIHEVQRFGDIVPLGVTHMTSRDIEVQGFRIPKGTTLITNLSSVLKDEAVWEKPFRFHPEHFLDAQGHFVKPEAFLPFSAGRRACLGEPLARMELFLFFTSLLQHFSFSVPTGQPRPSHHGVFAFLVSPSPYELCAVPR
Cytochrome P450 2C9, sequence (P11712 whole entry): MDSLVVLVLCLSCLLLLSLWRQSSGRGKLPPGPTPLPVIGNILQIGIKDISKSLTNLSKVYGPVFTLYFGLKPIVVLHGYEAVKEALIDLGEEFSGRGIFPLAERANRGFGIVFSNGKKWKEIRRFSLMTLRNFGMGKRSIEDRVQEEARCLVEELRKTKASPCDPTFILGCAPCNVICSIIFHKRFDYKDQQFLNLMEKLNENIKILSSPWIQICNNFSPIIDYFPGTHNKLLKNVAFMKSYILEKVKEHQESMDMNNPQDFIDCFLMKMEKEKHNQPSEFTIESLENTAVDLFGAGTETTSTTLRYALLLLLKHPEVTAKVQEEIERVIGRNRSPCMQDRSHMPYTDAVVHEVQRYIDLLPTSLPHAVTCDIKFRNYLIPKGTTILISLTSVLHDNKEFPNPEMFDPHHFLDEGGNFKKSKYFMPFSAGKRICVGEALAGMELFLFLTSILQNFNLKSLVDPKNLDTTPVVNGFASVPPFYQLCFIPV

For the molecule `CCCCOC(=O)N1CCN(C(=O)[C@H](CCC(=O)O)NC(=O)c2cc([C@H]3C[C@@H]3COC)nc(-c3ccccc3)n2)CC1`, the negative logarithm of the IC50 (pIC50) on P2Y purinoceptor 12 was 8.32; in the series on Platelet [1] (platelet), 7.51. Moreover, in series [2], the “Ratio IC50” value turned out to be 6.4. Further, the log distribution coefficient (logD) in series [3] is 1.9. This molecule also registered a clearance in [4] of 17 mL/min/kg. Besides, the Vd in series [5] is 0.4 L/kg. Besides, the half-life in series [6] is 120 min. This molecule also registered an AUC in [7] of 6 µM·h. The molecule also gave a Cmax in series [8] of 7620 nM. In series [9], this molecule came in with a bioavailability of 33%.
As to `CCOC(=O)N1CCN(C(=O)[C@H](CCC(=O)O)NC(=O)c2cc(C(C)(C)O)nc(-c3ccccc3)n2)CC1`, the negative logarithm of the IC50 (pIC50) at P2Y purinoceptor 12 is 7.46; in the series with Platelet [1] (Homo sapiens, Platelet, Plasma), 6.93. Further, the Activity in the series with Platelet [10] is less than 30%; in the series on Platelet [11], less than 70%. For the same molecule, the “Ratio IC50” value in series [2] came to 3.4. Moreover, the solubility entry in [12] and in series [13] was “soluble” throughout. Further, the “inhibition (INH)” value (on Cytochrome P450 3A4 [14]; at Cytochrome P450 3A4 [15]; at Cytochrome P450 2D6; on Cytochrome P450 2C9; in series [18]) was “Not Active” in each case. The Stability result in the series on Liver microsome [16] and in the series on Liver microsome [17] was “Stable” in each case. Besides, the area under the curve (AUC) in series [7] was determined as 0.109 µM·h. The molecule also registered a Cmax in series [8] of 56.1 nM.
`CCOC(=O)N1CCN(C(=O)[C@H](CCC(=O)O)NC(=O)c2cc([C@@H]3C[C@H]3COC)nc(-c3ccccc3)n2)CC1`: the pIC50 on P2Y purinoceptor 12 was 7.37; in the series on Platelet [1] (Homo sapiens, Platelet, Plasma), 6.23. Besides, the Activity in the series with Platelet [10] came out at 30%. For the same molecule, in [2], the “Ratio IC50” value is 14. For the same molecule, the solubility entry in [12] and in [13] was “soluble” each time. In addition, the “inhibition (INH)” value (at Cytochrome P450 3A4 [14]; at Cytochrome P450 3A4 [15]; at Cytochrome P450 2D6; on Cytochrome P450 2C9; in series [18]) was “Not Active” each time. The Stability entry with Liver microsome [16] and with Liver microsome [17] was “Stable” each time. Further, the logD in series [3] came to 0.8. In addition, in series [4], the clearance was 14 mL/min/kg. Moreover, the Vd in series [5] came out at 0.3 L/kg. The molecule also showed a half-life in series [6] of 33 min. In [7], this molecule showed an AUC of 2.31 µM·h. In addition, the Cmax in series [8] is 2820 nM. For the same molecule, the bioavailability in series [9] was 11%.
On to `CCOC(=O)N1CCN(C(=O)[C@H](CCC(=O)O)NC(=O)c2cc(N3CCN(C)CC3)nc(-c3ccccc3)n2)CC1`, for which, on P2Y purinoceptor 12, the pIC50 was 7.34. The Activity is listed as less than 30% in the series with Platelet [10] and less than 70% with Platelet [11]. In addition, the solubility result in [12] and in series [13] was “soluble” in each case. The “inhibition (INH)” value (on Cytochrome P450 3A4 [14]; on Cytochrome P450 3A4 [15]; on Cytochrome P450 2D6; at Cytochrome P450 2C9; in series [18]) was “Not Active” throughout. In addition, the Stability entry with Liver microsome [16] and in the series with Liver microsome [17] was “Stable” each time. In series [4], this molecule showed a clearance of 49 mL/min/kg. Also, the Vd in series [5] was determined as 0.8 L/kg. For the same molecule, the half-life in [6] was 18 min. The AUC in series [7] is 0.164 µM·h. In addition, the highest level in [8] (Cmax) was 192 nM. Besides, the bioavailability in series [9] was found to be 3%.
Regarding `CCOC(=O)N1CCN(C(=O)[C@H](CCC(=O)O)NC(=O)c2cc(N3CC[C@H](OC)C3)nc(-c3ccccc3)n2)CC1`, the pIC50 on P2Y purinoceptor 12 was 7.80; in the series with Platelet [1] (Homo sapiens, Platelet, Plasma) it was 7.49. For the same molecule, the Activity in the series on Platelet [10] is less than 30%; in the series with Platelet [11], less than 70%. Also, the “Ratio IC50” value in series [2] is reported as 2. For the same molecule, the solubility result in [12] and in series [13] was “soluble” in each case. Besides, the “inhibition (INH)” value (at Cytochrome P450 3A4 [14]; on Cytochrome P450 3A4 [15]; on Cytochrome P450 2D6; on Cytochrome P450 2C9; in series [18]) was “Not Active” each time. Further, the Stability result in the series with Liver microsome [16] and in the series with Liver microsome [17] was “Stable” in each case. In series [4], this molecule showed a clearance of 36 mL/min/kg. Further, the Vd in [5] turned out to be 1.8 L/kg. The molecule further showed a half-life in [6] of 37.8 min. In series [7], the AUC amounted to 0.638 µM·h. The molecule also came in with a Cmax in series [8] of 683 nM. The same molecule registered a bioavailability in series [9] of 8%.
For `CCCCOC(=O)N1CCN(C(=O)[C@H](CCC(=O)O)NC(=O)c2cc(N3CC[C@H](OC)C3)nc(-c3ccccc3)n2)CC1`, the pIC50 was 8.52 at P2Y purinoceptor 12 and 7.68 in the series with Platelet [1] (Homo sapiens, Platelet, Plasma). Besides, in [2], the “Ratio IC50” value is 7. In addition, the solubility entry in series [12] and in [13] was “soluble” throughout. Also, the “inhibition (INH)” value (on Cytochrome P450 3A4 [14]; at Cytochrome P450 3A4 [15]; at Cytochrome P450 2D6; at Cytochrome P450 2C9; in series [18]) was “Not Active” in each case. Also, the Stability result in the series with Liver microsome [16] and with Liver microsome [17] was “Stable” in each case. This molecule came in with a clearance in [4] of 24 mL/min/kg. The Vd in [5] was 0.5 L/kg. Besides, the half-life in series [6] is 72 min. In series [7], this molecule displayed an AUC of 1.17 µM·h. Also, the peak concentration (Cmax) in series [8] is 1690 nM. In [9], this molecule displayed a bioavailability of 9%.
As for `CCOC(=O)N1CCN(C(=O)[C@H](CCC(=O)O)NC(=O)c2cc(C3CCC(O)CC3)nc(-c3ccccc3)n2)CC1` (stereo partly drawn), the pIC50 on P2Y purinoceptor 12 was 7.40; with Platelet [1] (Homo sapiens, Platelet, Plasma), 6.77. The Activity in the series on Platelet [10] is less than 30%; with Platelet [11] it was less than 70%. For the same molecule, the “Ratio IC50” value in series [2] was found to be 4.3. The solubility result in [12] and in series [13] was “soluble” in each case. The “inhibition (INH)” value (on Cytochrome P450 3A4 [14]; on Cytochrome P450 3A4 [15]; on Cytochrome P450 2D6; on Cytochrome P450 2C9; in series [18]) was “Not Active” each time. Besides, the Stability entry in the series with Liver microsome [16] and with Liver microsome [17] was “Stable” each time. For the same molecule, the AUC in [7] worked out at 0.0782 µM·h. Further, the peak concentration (Cmax) in series [8] was determined as 46.3 nM.
